In test [1] the test system is MCF7. The experiment in a line: Antiestrogenic activity in human MCF7 cells assessed as drug level causing inhibition of 100 pM E2-enhanced cell proliferation to level equivalent to 50 pM E2 after 96 hrs by alamar blue assay. The class given is functional. In outline:
(§1)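 Cells seeded at 1 × 10^4 per well in phenol red-free RPMI with 5% DCC-treated FBS. E2 was added from a 20 nM solution to give 100 pM and preincubated 1 h at 37 °C, 5% CO2. Compounds were then added at 0.1, 1, 10 and 100 µM for 96 h, with serially diluted tamoxifen as positive control. Antagonism was judged from cell populations. iEqE values were obtained by linear regression over four concentrations.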
On the technique in general: Alamar Blue is a resazurin reagent that responds to reducing activity.

Test [2] has as its system T47D. The experiment in a line: Antiestrogenic activity in human T47D cells assessed as drug level causing inhibition of 100 pM E2-enhanced cell proliferation to level equivalent to 10 pM E2 after 96 hrs by alamar blue assay. The format is functional. In outline: as §1
The subject of test [3] is MCF7. Description: Stimulation of human MCF7 cell proliferation up to 100 uM after 96 hrs by alamar blue assay relative to estradiol. The format is functional, cell-based. The gist of the method:
(§2)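 Compounds were given alone at 0.1, 1, 10 and 100 µM, and stimulation of proliferation was compared with estradiol at 1–100 pM. Cell proliferation assay as in an earlier report.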

In test [4] the test system is T47D. The experiment in a line: Stimulation of human T47D cell proliferation up to 100 uM after 96 hrs by alamar blue assay relative to estradiol. The class given is functional, cell-based. The gist of the method:
as §2

Test [5] relates to MCF7. Description: Antiestrogenic activity in human MCF7 cells assessed as drug level causing inhibition of 100 pM E2-enhanced cell proliferation to level equivalent to 1 pM E2 after 96 hrs by alamar blue assay. The class given is functional. In outline:
as §1

In test [6] the test system is T47D. Description: Antiestrogenic activity in human T47D cells assessed as drug level causing inhibition of 100 pM E2-enhanced cell proliferation to level equivalent to 50 pM E2 after 96 hrs by alamar blue assay. The format is functional. The gist of the method:
as §1

Test [7] has as its system MCF7. Description: Antiestrogenic activity in human MCF7 cells assessed as inhibition of E2-enhanced cell proliferation at 0.1 to 100 uM after 96 hrs by alamar blue assay. The format is functional. In outline:
as §1

Test [8] deals with MCF7. The experiment in a line: Antiestrogenic activity in human MCF7 cells assessed as drug level causing inhibition of 100 pM E2-enhanced cell proliferation to level equivalent to 10 pM E2 after 96 hrs by alamar blue assay. The class given is functional. The gist of the method:
as §1

Test [9] relates to T47D. The experiment in a line: Antiestrogenic activity in human T47D cells assessed as drug level causing inhibition of 100 pM E2-enhanced cell proliferation to level equivalent to 1 pM E2 after 96 hrs by alamar blue assay. The format is functional. The gist of the method: as §1
For test [10], the system named is T47D. The experiment in a line: Antiestrogenic activity in human T47D cells assessed as inhibition of E2-enhanced cell proliferation at 0.1 to 100 uM after 96 hrs by alamar blue assay. The class given is functional. In outline: as §1

Activity calls are given as the source filed them. The calls are words filed in the database; no cut-off is given here. Where only a bound is given, the exact number is not on record here.

Take `COc1cc([C@H]2OC[C@H]3[C@@H]2CO[C@@H]3c2cc(OC)c(O[C@@H]3O[C@H](CO)[C@@H](O)[C@H](O)[C@H]3O)c(OC)c2)ccc1O`: the Activity is below 0.1 µM in test [1]; 2 µM in test [2]; above 100 µM in test [5]; below 0.1 µM in [6]; below 0.1 µM in test [8]; above 100 µM in test [9]. Besides, the outcome in test [3] and in [4] was inactive. Also, the “inhibition (INH)” value in test [7] is recorded as above 90%.

Turning to `Nc1ncnc2c1ncn2[C@@H]1O[C@H](CO)[C@@H](O)[C@H]1O` [ADENOSINE], the Activity is below 0.1 µM in test [1]; 69 µM in test [2]; above 100 µM in test [5]; 2 µM in test [6]; below 0.1 µM in test [8]; above 100 µM in test [9]. The result in test [3] and in test [4] was inactive. Moreover, the “inhibition (INH)” value in [7] is above 90%.

Regarding `O=c1cc(-c2ccc(O)cc2)oc2cc(O[C@@H]3O[C@H](CO)[C@@H](O)[C@H](O)[C@H]3O)cc(O)c12` [APIGETRIN], the Activity is below 0.1 µM in test [1]; below 0.1 µM in test [2]; above 100 µM in [5]; below 0.1 µM in test [6]; below 0.1 µM in test [8]; 2 µM in test [9]. For the same compound, the outcome in test [3] and in test [4] was inactive. The “inhibition (INH)” value in [7] was above 90%.

Regarding `COc1cc(/C=C/C(=O)O[C@H]2C[C@@H]3C(C(=O)O)=CO[C@@H](O[C@@H]4O[C@H](CO)[C@@H](O)[C@H](O)[C@H]4O)[C@@H]3[C@@H]2C)ccc1O` [KHAINAOSIDE B], the Activity in [1] is below 0.1 µM; in test [2], below 0.1 µM; in test [5] it was above 100 µM; in test [6], below 0.1 µM; in test [8], below 0.1 µM; in test [9], above 100 µM. Moreover, the result in [3] and in test [4] was inactive. Besides, the “inhibition (INH)” value in [10] and in test [7] was above 90% each time.

On to `COc1cc(/C=C/CO)ccc1O[C@@H]1O[C@H](COC(=O)/C=C/c2ccc(O)c(O)c2)[C@@H](O)[C@H](O)[C@H]1O` [KHAINAOSIDE C], for which the Activity is 4 µM in test [1]; below 0.1 µM in [2]; 5 µM in test [5]; below 0.1 µM in test [6]; 4 µM in test [8]; above 100 µM in [9]. Besides, the result in test [3] and in test [4] was inactive. Moreover, the “inhibition (INH)” value in test [10] was above 90%.

In the case of `COc1cc(O[C@@H]2O[C@H](CO)[C@@H](O)[C@H](O)[C@H]2O)cc(OC)c1O` [KOABURASIDE], the Activity in [1] was below 0.1 µM; in test [2], 37 µM; in test [5] it was above 100 µM; in [6] it was 2 µM; in test [8] it was below 0.1 µM; in test [9] it was 70 µM. Also, the result in [3] and in test [4] was inactive. The “inhibition (INH)” value in test [7] is recorded as above 90%.

For the origin of these results see ChEMBL document CHEMBL1154802, “Antiestrogenic constituents of the Thai medicinal plants Capparis flavicans and Vitex glabrata” (2009).
